GRK2 aptamer HTS = blocks RNA aptamer binding to human GRK2 | P25098 | bead flow cytometry, FAM-aptamer displacement from GRK2 | inhibition of aptamer binding, % at 10 µM | actives 0.59% (n = 330,000) | AID 488847;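 active = inhibition of aptamer binding above 40%, roughly 3 SD of noise, on plates passing a quality check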;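 also: median bead fluorescence of bound FAM aptamer so fluorescent compounds give negative values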
B2AR ag = human beta-2 adrenergic receptor agonism by FAP; response, % (concentration not given with the values); AID 504454; Am2.2-beta2AR cells, FAP receptor internalization, flow cytometry; P07550; actives 0.43% (n = 340,000);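 active = response above a set limit, near 3 SD of response in nonfluorescent compounds, cut at about 42% in these data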
Arr AP2 block = inhibitors of human beta-arrestin and AP2 interaction; FITC-arrestin peptide / GST-AP2 beads, flow cytometry; AP2 beta2 appendage carries R879A mutation; inhibition, % at 10 µM; actives 0.31% (n = 340,000);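 active = inhibition above a set limit, near 3 SD of compounds lacking own fluorescence, cut at about 54% in these data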;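 also: plate controls were DMSO wells for no effect and 5 µM unlabelled arrestin peptide for full effect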
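System: GST-AP2 R879A glutathione beads. Medium: PBS with 0.05% Tween 20 and 0.1% BSA. Also added: FITC-arrestin peptide, 50 nM. Incubation: 12 min plus 1 h, RT. Measured by: high-throughput flow cytometry of beads, ex 488, em 535 nm. Evaluation: percent drop in bead-associated FITC signal.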
NTR1 ag = activates human neurotensin receptor 1 | NTR1-U2OS beta-arrestin-GFP spot imaging, agonist mode | activation, % at 20 µM | actives 0.17% (n = 330,000) | P30989;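 active = activation at or above 40% of the spot to cytoplasm intensity ratio, with at least 20 cells analyzed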;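 also: 0% = DMSO without peptide and 100% = 100 nM NTR1 peptide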
Target sequence (P30989 whole entry, looked up): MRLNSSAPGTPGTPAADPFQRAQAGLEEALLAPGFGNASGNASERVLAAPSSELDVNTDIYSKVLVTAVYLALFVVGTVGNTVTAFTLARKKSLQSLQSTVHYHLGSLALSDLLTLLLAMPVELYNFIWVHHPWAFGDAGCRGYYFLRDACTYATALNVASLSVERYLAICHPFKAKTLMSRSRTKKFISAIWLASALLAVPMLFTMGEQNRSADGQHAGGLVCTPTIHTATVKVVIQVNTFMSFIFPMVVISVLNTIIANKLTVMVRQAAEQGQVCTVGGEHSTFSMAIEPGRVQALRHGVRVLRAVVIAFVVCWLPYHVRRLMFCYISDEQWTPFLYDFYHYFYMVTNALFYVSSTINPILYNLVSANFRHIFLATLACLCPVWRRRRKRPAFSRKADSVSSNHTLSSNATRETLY
TAG inh = reduces triacylglycerol accumulation in H9c2 cells; Nile Red lipid (TAG) fluorescence; cells loaded with 200 µM oleic acid; inhibition, % at 12.5 µM; actives 0.66% (n = 230,000);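 active = pattern-corrected inhibition of lipid staining of at least 50% with the nuclear-stain viability signal not falling by more than 50%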;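 also: 0% = DMSO wells and 100% = triacsin C control wells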
Hep lipid drop = hepatic lipid droplet formation modulation; AML12 mouse hepatocytes, oleate lipid droplets, BODIPY imaging; inhibition, % at 6.5 µM; actives 0.4% (n = 240,000);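 active = lipid droplet intensity inhibited by at least 50%, with more than 500 cells counted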
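Material – AML12 mouse liver cells · Also added – oleate loading, 100 µM · Compound dosing – 6.5 µM single-point dosing · Times – overnight treatment with compound plus oleate · Measured by – fluorescence imaging, 20x objective, two fields per well · Read-out – percent inhibition of filter-corrected integrated lipid droplet intensity per well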
GRK2 CP1 = confirmation of human GRK2 inhibitors displacing RNA aptamer; shares compounds with GRK2 aptamer HTS; bead-bound GRK2, FAM-aptamer displacement, flow cytometry; aptamer displacement, % at 10 µM; actives 4% (n = 2,000);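 active = aptamer displacement above 40%, near three times the noise of non-fluorescent compounds, on plates passing quality checks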;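 also: negative values mostly reflect intrinsic compound fluorescence rather than true enhancement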
Aptamer quench = fluorescent aptamer quenching in GRK2 counter-screen dose response. shares compounds with GRK2 aptamer HTS. 110 tested, under 10 active. AID 504521. Fluorescent RNA aptamer beads, flow cytometry; active compounds read high. fluorescence change (kMESF span), kMESF (test concentration not listed);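 active = compounds whose bead fluorescence drops by more than 37 kMESF across the dose range, marking them as dye quenchers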
Aptamer quench SP = aptamer fluorescence quenching in GRK2 counter-screen; Carboxyfluorescein RNA aptamer on beads, flow cytometry quenching; active compounds read low; 2,000 tested, under 10 active; AID 504580; fluorescence response (% of DMSO), % at 10 µM; shares compounds with GRK2 aptamer HTS;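 active = compounds that quench the bead-bound fluorescent RNA probe, cutting fluorescence to under half of the solvent control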;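 also: counterscreen run without GRK2 so only probe quenching by compound is measured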
GRK2 CP2 = human GRK2 inhibition confirmation, cherry pick 2. bead-bound GRK2, FAM-aptamer displacement, flow cytometry. AID 504782. inhibition of aptamer binding, % at 10 µM. 360 tested, under 10 active. shares compounds with GRK2 aptamer HTS;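 active = inhibition of aptamer binding above 40%, about triple the noise seen with nonglowing compounds, on plates passing quality control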;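 also: negative values mostly come from compounds that fluoresce themselves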
FAM quench CP2 = quenches fluorescent RNA aptamer, GRK2 hit artifact. shares compounds with GRK2 aptamer HTS. carboxyfluorescein RNA aptamer beads, flow cytometry quenching; active compounds read low. fluorescence response vs DMSO, % at 10 µM. 360 tested, under 10 active. AID 588494;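 active = response vs DMSO under 50%, meaning signal dropped by over half, treated as fluorescence quencher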;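 also: labelled aptamer on streptavidin beads without GRK2 as a quench counter-screen; 100% = bead fluorescence of DMSO wells and lower means quenching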
Starred values were filed as active, the others as inactive. Shown are actives, neighbours in structure and some others; about 2% of the full set was active somewhere.

What do the screens show for `Cc1cc(OCC(=O)N2CCN(c3cccc(Cl)c3)CC2)c2c(C)c(C)c(=O)oc2c1`?
GRK2 aptamer HTS: 55*; B2AR ag: 14; Arr AP2 block: 10; NTR1 ag: 16; Hep lipid drop: -4; GRK2 CP1: -16; Aptamer quench SP: 97

What do the screens show for `Cc1ccc(CN2CCN(CCC(C)C)C(CCO)C2)s1` (configuration not stated)?
GRK2 aptamer HTS: 3; B2AR ag: 12; Arr AP2 block: 26; NTR1 ag: -1; Hep lipid drop: 14

How did COc1cc(CCC(=O)Nc2cc(S(=O)(=O)N3CCOCC3)ccc2OC(C)C)cc(OC)c1OC do in these assays?
TAG inh: 5

What do the screens show for `Cc1ccccc1C(=O)Nc1cccc(-c2ccc(N3CCOCC3)nn2)c1`?
GRK2 aptamer HTS: 1; B2AR ag: 1; Arr AP2 block: 1; NTR1 ag: 0; TAG inh: 29; GRK2 CP1: -3; Aptamer quench SP: 96

How did O=c1c(=Nc2ccccc2O)c(=O)c2ccccc12 do in these assays?
GRK2 aptamer HTS: 70*; B2AR ag: 7; Arr AP2 block: -3; NTR1 ag: 0; TAG inh: -8; Hep lipid drop: -12; GRK2 CP1: 2; Aptamer quench SP: 98

What do the screens show for `O=C(COc1cccnc1[N+](=O)[O-])NC1CCS(=O)(=O)C1` (configuration not stated)?
GRK2 aptamer HTS: 70*; B2AR ag: -4; NTR1 ag: 0; Hep lipid drop: 10; GRK2 CP2: -43; FAM quench CP2: 101

What do the screens show for `NC(=O)c1sc2nc3c(cc2c1N)CCCCCC3`?
GRK2 aptamer HTS: 75*; B2AR ag: 6; Arr AP2 block: -5; NTR1 ag: 2; TAG inh: 1; Hep lipid drop: -2; GRK2 CP1: 9; Aptamer quench SP: 96

Results for CCS(=O)(=O)Nc1cc2c3c(c1)CCN3C(=O)CC2 ?
GRK2 aptamer HTS: 45*; B2AR ag: 4; Arr AP2 block: 8; NTR1 ag: -1; Hep lipid drop: -4; GRK2 CP1: 5; Aptamer quench SP: 102

What do the screens show for `COc1cccc(C(=O)NCc2ccc3c(c2)cc(C)n3C)c1`?
GRK2 aptamer HTS: 84*; B2AR ag: -8; Arr AP2 block: -5; NTR1 ag: -1; TAG inh: -3; Hep lipid drop: 24; GRK2 CP1: 0; Aptamer quench SP: 96

What do the screens show for `CCCCCC/C=C/c1ccc([C@H]2[C@H]3C=CC[C@@H](C)[C@@H]3C(=O)N2Cc2ccccc2)c(F)c1`?
GRK2 aptamer HTS: 1; B2AR ag: 9; Arr AP2 block: -2; NTR1 ag: -4; TAG inh: -49; Hep lipid drop: -6; GRK2 CP1: 3; Aptamer quench SP: 94

Results for O=C(NC(=S)NCc1ccccc1)c1ccc2c(c1)OCO2 ?
GRK2 aptamer HTS: 94*; B2AR ag: -9; Arr AP2 block: 3; NTR1 ag: 4; Hep lipid drop: 1; GRK2 CP2: -35; FAM quench CP2: 100

What do the screens show for `Cc1ccc2nc(SCC(=O)Nc3cccc(F)c3)nc(=O)n2c1`?
GRK2 aptamer HTS: 100*; B2AR ag: -6; Arr AP2 block: -8; NTR1 ag: 0; TAG inh: -5; GRK2 CP1: 1; Aptamer quench SP: 99

Results for Cc1cc(Br)ccc1SCC(=O)OCC(=O)NCc1ccco1 ?
GRK2 aptamer HTS: 52*; B2AR ag: 7; Arr AP2 block: 7; NTR1 ag: -2; TAG inh: 14; Hep lipid drop: -1; GRK2 CP1: 25; Aptamer quench SP: 100

How did COC(=O)c1c(C)nc(C)c(C(=O)OC)c1-c1ccc(OC)c(OC)c1 do in these assays?
GRK2 aptamer HTS: 54*; B2AR ag: 1; Arr AP2 block: 45; NTR1 ag: 0; TAG inh: 5; Hep lipid drop: 0; GRK2 CP1: -4; Aptamer quench SP: 100

What do the screens show for `COCCCN1C(=O)C(=O)/C(=C(/O)c2ccc(S(=O)(=O)N3CCCCC3)cc2)C1c1ccc(O)cc1` (configuration not stated)?
GRK2 aptamer HTS: 0; B2AR ag: 15; Arr AP2 block: 5; NTR1 ag: 0; Hep lipid drop: 8; GRK2 CP1: -4; Aptamer quench SP: 95

What do the screens show for `Cc1cc(C)cc(C(=O)NCC(=O)OCC(=O)NCC(F)(F)F)c1`?
GRK2 aptamer HTS: 96*; B2AR ag: 8; Arr AP2 block: 32; NTR1 ag: 6; TAG inh: -9; Hep lipid drop: 2; GRK2 CP1: 3; Aptamer quench SP: 100

What do the screens show for `Cc1c(C(=O)NCc2cccc(C(F)(F)F)c2)sc(=O)n1Cc1ccc(S(=O)(=O)N(C)C)cc1`?
TAG inh: -36

What do the screens show for `CN(Cc1ccccc1)c1nc(CN2CCOCC2)nc2scc(-c3ccccc3)c12`?
GRK2 aptamer HTS: 5; B2AR ag: -1; Arr AP2 block: 46; NTR1 ag: 1; Hep lipid drop: -6; GRK2 CP1: -4; Aptamer quench SP: 95

What do the screens show for `F[B-](F)(F)COCc1ccccc1Br`?
B2AR ag: 7; Arr AP2 block: 6; TAG inh: -17

Results for O=[N+]([O-])c1ccc2nc(SCc3cn4cccnc4n3)[nH]c2c1 ?
GRK2 aptamer HTS: 89*; B2AR ag: -4; Arr AP2 block: 12; NTR1 ag: 2; TAG inh: 16; Hep lipid drop: -1; GRK2 CP1: -1; Aptamer quench SP: 99
